According to ChEMBL document CHEMBL1124033, “N-aryl 3-halogenated azetidin-2-ones and benzocarbacephems, inhibitors of beta-lactamases” (J Med Chem, 1988):

Each compound was assayed against Beta-lactamase TEM (Escherichia coli, UniProt P62593) (assay: Inhibition constant (Ki) for TEM-1 beta-lactamase).
Sequence of Beta-lactamase TEM (P62593 whole entry): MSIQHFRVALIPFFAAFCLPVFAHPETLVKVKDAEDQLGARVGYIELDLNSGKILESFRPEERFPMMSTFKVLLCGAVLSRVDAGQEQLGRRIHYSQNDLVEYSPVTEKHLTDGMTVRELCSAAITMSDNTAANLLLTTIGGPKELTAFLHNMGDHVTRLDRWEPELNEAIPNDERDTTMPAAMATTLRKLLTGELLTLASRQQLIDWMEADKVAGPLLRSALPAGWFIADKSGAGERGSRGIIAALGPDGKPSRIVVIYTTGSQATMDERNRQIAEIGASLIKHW
Summary of the method: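 Partially purified plasmid pBR322-encoded TEM-1 β-lactamase; computerized microacidimetric assay at pH 7, 37 °C. Time-dependent inactivation was checked by monitoring activity after enzyme preincubation with inhibitor at 1 to 100 concentrations.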
In the case of `O=C(O)c1ccc2c(c1)N1C(=O)CC1CC2Cl` (stereo unspecified), the Ki is reported as 50 µM. In the case of `Cc1ccc(C(=O)O)cc1N1CC(Br)(Br)C1=O`, the Ki is reported as 160 µM. For `Cc1ccc(C(=O)O)cc1N1CCC1=O`, the Ki was 10 µM. `Cc1ccc(C(=O)O)cc1N1CC(F)(Br)C1=O` (stereo unspecified) showed a Ki of 60 µM. In the case of `O=C(O)c1ccc2c(c1)N1C(=O)CC1CC2F` (stereo unspecified), the Ki is reported as 39 µM. Work on `Cc1ccc(C(=O)O)cc1N1CC(F)C1=O` (stereo unspecified) yielded a Ki of 20 µM. With `O=C(O)c1ccc2c(c1)N1C(=O)CC1CC2` (stereo unspecified) the Ki was 20 µM. `Cc1ccc(C(=O)O)cc1N1CC(F)(F)C1=O` was tested, and the Ki was 83 µM. For `Cc1ccc(C(=O)O)cc1N1CC(Br)C1=O` (stereo unspecified), the Ki was 40 µM. In the case of `Cc1onc(-c2ccccc2Cl)c1C(=O)N[C@@H]1C(=O)N2[C@@H]1SC(C)(C)[C@@H]2C(=O)O` [CLOXACILLIN], the Ki is reported as 13 µM. Work on `CC1(C)S[C@@H]2[C@H](NC(=O)Cc3ccccc3)C(=O)N2[C@H]1C(=O)O` [PENICILLIN G] yielded a Ki of 20 µM.
